Reference: ChEMBL document CHEMBL1138854, “Synthesis and antitumor activity of guanylhydrazones from 6-(2,4-dichloro-5-nitrophenyl)imidazo[2,1-b]thiazoles and 6-pyridylimidazo[2,1-b]thiazoles(1)” (2006)
The source made the active and inactive calls. No cut-off for these calls is given here.

What was measured:
[1] = tested on: NSCLC; test: Antitumor activity against NSCLC cell lines of the NCI60 panel; assay type: functional; settings: Homo sapiens; for TGI: read-out: pTGI (converted)
Summary of the method: (§1)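 Run by NCI in the 60-cell-line panel (details in Supporting Information). Highest concentration 10^-4 M unless noted (one case 10-2.6 M). Values expressed as -log molar concentration giving 50% growth inhibition (pGI50), total cytostasis (pTGI) or 50% cell kill (pLC50); only values >4.00 reported; mean graph midpoint is the calculated panel mean.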

[2] = Antitumor activity against renal cell lines of the NCI60 panel; assay type: functional, Homo sapiens; settings: Homo sapiens, renal; for TGI: read-out: pTGI (converted); summary of the method: as §1
[3] = target: T1, S-adenosylmethionine decarboxylase proenzyme (Homo sapiens) (UniProt P17707); test: Inhibition of SAMDC in HL60 cells by release of radioactive CO2 from [14C-carboxyl]S-adenosylmethionine; settings: HL-60
T1 sequence (whole entry): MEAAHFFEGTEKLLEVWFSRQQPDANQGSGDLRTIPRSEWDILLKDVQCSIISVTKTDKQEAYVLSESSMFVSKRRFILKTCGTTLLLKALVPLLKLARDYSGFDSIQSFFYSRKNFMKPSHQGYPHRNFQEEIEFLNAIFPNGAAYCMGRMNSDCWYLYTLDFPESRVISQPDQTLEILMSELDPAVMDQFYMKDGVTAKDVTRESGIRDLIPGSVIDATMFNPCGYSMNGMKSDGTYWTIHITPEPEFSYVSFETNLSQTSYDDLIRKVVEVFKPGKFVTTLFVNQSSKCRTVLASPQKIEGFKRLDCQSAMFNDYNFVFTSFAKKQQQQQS

[4] = Antitumor activity against colon cell lines of the NCI60 panel; assay type: functional; settings: Homo sapiens; for TGI: read-out: pTGI (converted); summary of the method: as §1
[5] = Antitumor activity against melanoma cell lines of the NCI60 panel; assay type: functional; settings: Homo sapiens; for TGI: read-out: pTGI (converted); summary of the method: as §1
[6] = Antitumor activity against breast cell lines of the NCI60 panel; assay type: functional; settings: Homo sapiens; for TGI: read-out: pTGI (converted); summary of the method: as §1
[7] = tested on: HL-60; test: Mitochondrial potential in HL60 cells assessed as decrease in ATP level at 0.5 uM; assay type: functional, cell-based; settings: Homo sapiens
[8] = Antitumor activity against prostate cell lines of the NCI60 panel; assay type: functional; settings: Homo sapiens; for TGI: read-out: pTGI (converted); summary of the method: as §1
[9] = Antitumor activity against leukemia cell lines of the NCI60 panel; assay type: functional; settings: Homo sapiens; for TGI: read-out: pTGI (converted); summary of the method: as §1
[10] = Antitumor activity against CNS cell lines of the NCI60 panel; assay type: functional; settings: Homo sapiens; for TGI: read-out: pTGI (converted); summary of the method: as §1
[11] = Antitumor activity against ovarian cell lines of the NCI60 panel; assay type: functional; settings: Homo sapiens; for TGI: read-out: pTGI (converted); summary of the method: as §1
[12] = tested on: HL-60; test: Reduction in S phase of cell cycle arrest in HL60 cells; assay type: functional, cell-based; settings: Homo sapiens
Summary of the method: (§2)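 HL60 cells (RPMI 1640, 10% FCS, 2 mM glutamine, 37 °C, 5% CO2) exposed to graded concentrations for 24 h; compound in DMSO diluted in complete medium, DMSO vehicle controls. Nuclei isolated, kept at 4 °C in dark, stained with 50 µg/mL propidium iodide just before flow cytometry; DNA profiles give G0/G1, S, G2/M fractions. Mean ± SEM of three determinations.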

[13] = tested on: HL-60; test: Induction of cell death in HL60 cells at 25 uM after 48 hrs relative to control; assay type: functional, Homo sapiens
Summary of the method: (§3)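 Compound was dissolved in DMSO and diluted into complete medium; controls received matching DMSO. Cell death was scored by propidium iodide flow cytometry and by trypan blue exclusion. One experiment is shown, repeated three times.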

[14] = tested on: HL-60; test: Increase in p21 level in HL60 cells at 25 uM after 24 hrs; assay type: functional, cell-based; settings: Homo sapiens
Summary of the method: (§4)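 HL60 cells held 24 h with or without 25 µM compound (DMSO vehicle); cellular proteins extracted and p21 and p27 detected by Western blotting with specific antibodies. Repeated at least twice.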

[15] = tested on: HL-60; test: Induction of cell death in HL60 cells at 50 uM after 24 hrs relative to control; assay type: functional, Homo sapiens; summary of the method: as §3
[16] = tested on: HL-60; test: Mitochondrial potential in HL60 cells assessed as decrease in mitochondrial membrane potential by DiOC6 staining at 25 uM after 24 hrs; parameters: scale not given: the % may be the effect or the level left
[17] = tested on: HL-60; test: Cell cycle arrest in HL60 cells by accumulation in G2/M phase at 25 uM after 24 hrs
[18] = tested on: HL-60; test: Increase in p27 level in HL60 cells at 25 uM after 24 hrs; assay type: functional, cell-based; settings: Homo sapiens; summary of the method: as §4
[19] = tested on: HL-60; test: Induction of cell death in HL60 cells at 50 uM within 3 hrs relative to control; assay type: functional, Homo sapiens; summary of the method: as §3
[20] = tested on: HL-60; test: Reduction in G0/G1 phase of cell cycle arrest in HL60 cells; assay type: functional, cell-based; settings: Homo sapiens; summary of the method: as §2
[21] = tested on: HL-60; test: Cell cycle arrest in HL60 cells by accumulation in G2/M phase; assay type: functional, cell-based; settings: Homo sapiens; summary of the method: as §2
[22] = tested on: HL-60; test: Reduction in cell proliferation of HL60 cells at 25 uM after 48 hrs relative to control; assay type: functional, Homo sapiens; parameters: scale not given: the % may be the effect or the level left
Summary of the method: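 HL60 cells in complete RPMI medium incubated with compound (DMSO-diluted; vehicle controls); total cell number counted by flow cytometry relative to control. One experiment shown, repeated three times.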

Structure (SMILES) | GI50 [1] [µM] | TGI [1] [µM] | GI50 [2] [µM] | TGI [2] [µM] | Activity [3] | GI50 [4] [µM] | TGI [4] [µM] | GI50 [5] [µM] | TGI [5] [µM] | GI50 [6] [µM] | TGI [6] [µM] | GI50 [8] [µM] | TGI [8] [µM] | GI50 [9] [µM] | TGI [9] [µM] | GI50 [10] [µM] | TGI [10] [µM] | GI50 [11] [µM] | TGI [11] [µM] | other results
CCCc1cn2c(/C=N/NC(=N)N)c(-c3cc([N+](=O)[O-])c(Cl)cc3Cl)nc2s1 | 1.74 | 3.24 | 1.66 | 3.09 | inactive | 1.48 | 2.75 | 1.66 | 3.09 | 1.74 | 3.47 | 1.74 | 3.39 | 0.724 | 1.95 | 1.66 | 3.09 | 1.62 | 3.02 | Activity [7]: inactive
N=C(N)N/N=C/c1c(-c2cc([N+](=O)[O-])c(Cl)cc2Cl)nc2n1CCS2 | 1.15 | 2.57 | 1.17 | 2.88 | – | 0.447 | 2.19 | 0.759 | 2.51 | 0.617 | 10.5 | 0.813 | 3.09 | 0.339 | 3.16 | 0.302 | 9.55 | 1.32 | 2.82 | –
N=C(N)N/N=C/c1c(-c2ccccn2)nc2sc(Cl)cn12 | 8.71 | 18.6 | 7.94 | 15.1 | – | 7.08 | 15.1 | 7.76 | 15.1 | 8.91 | 20.9 | 9.33 | 17.8 | 4.37 | 13.2 | 5.62 | 11.5 | 7.08 | 14.5 | –
N=C(N)N/N=C/c1c(-c2ccc(Cl)c([N+](=O)[O-])c2)nc2n1CCS2 | 10.5 | 38.9 | 10 | – | – | 6.61 | 17.4 | 8.32 | 24 | 11.5 | 27.5 | 6.61 | 20.9 | 3.09 | 13.2 | 6.92 | 25.7 | 9.77 | 30.9 | –
Cc1sc2nc(-c3cc([N+](=O)[O-])c(Cl)cc3Cl)c(/C=N/NC(=N)N)n2c1C | 11 | 47.9 | 8.71 | – | – | 4.27 | 29.5 | 5.01 | 16.2 | 7.24 | 35.5 | 9.12 | 38 | 2.09 | 22.4 | 11.2 | 67.6 | 5.25 | 24 | –
N=C(N)N/N=C/c1c(-c2cccnc2)nc2sc(Cl)cn12 | 20 | 41.7 | 18.2 | 35.5 | – | 8.51 | 21.9 | 18.2 | 36.3 | 16.6 | 46.8 | 15.1 | 28.2 | 13.8 | 42.7 | 15.1 | 31.6 | 15.5 | 36.3 | –
Cc1sc2nc(-c3ccccn3)c(/C=N/NC(=N)N)n2c1C | 18.2 | 37.2 | 6.61 | 31.6 | inactive | 18.2 | 40.7 | 17 | 33.1 | 22.9 | 41.7 | 22.4 | 57.5 | 52.5 | 83.2 | 20.9 | 41.7 | 18.6 | 37.2 | Activity [12]: Active; Activity [13]: 25%; Activity [14]: Active; Activity [15]: 100%; Activity [16]: 50%; Activity [17]: 52%; Activity [18]: Active; Activity [19]: 45%; Activity [20]: Active; Activity [21]: Dose-dependent effect; Activity [22]: > 80%
CCc1cn2c(/C=N/NC(=N)N)c(-c3cc([N+](=O)[O-])c(Cl)cc3Cl)nc2s1 | 1.7 | 3.16 | 1.51 | – | – | 1.38 | 2.95 | 1.51 | 2.82 | 1.66 | 4.27 | 1.58 | 3.09 | 0.933 | 3.24 | 1.45 | 2.82 | 1.58 | 3.09 | –
N=C(N)N/N=C/c1c(-c2ccncc2)nc2sc(Cl)cn12 | 6.76 | 17 | 6.61 | – | inactive | 8.13 | 27.5 | 5.89 | 13.8 | 13.2 | 40.7 | 17.4 | 33.1 | 3.8 | 11.7 | 7.76 | 20 | 10.2 | 20.9 | Activity [7]: inactive
Cc1cn2c(/C=N/NC(=N)N)c(-c3ccncc3)nc2s1 | 16.6 | 33.1 | 23.4 | 42.7 | – | 15.8 | 34.7 | 19.5 | 39.8 | 34.7 | 47.9 | 17.4 | 32.4 | 9.77 | 28.2 | 16.2 | 30.9 | 16.6 | 34.7 | –
